From publication PMC10582670 (Clinical and Translational Science, 2023)
Values joined by “and” are separate entries in the source; they are usually repeats but may differ in a detail not shown here. Equal entries are not always repeated.

Tested on: healthy volunteers
Assay: Safety and tolerability
Format: in vivo, human
Summary of the method: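 Healthy volunteers aged 18–55 y, BMI 18–30 kg/m², randomised double-blind 8:2 to once-daily oral drug or placebo for up to 14 days, with follow-up visits on days 21 and 42. Treatment-emergent AEs coded with MedDRA 23.1 and graded with the WHO toxicity scale, alongside ECGs, laboratory tests and vital signs. The safety population was all subjects receiving at least one dose.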

O=C(c1nc2n(n1)[C@H](c1ccccc1)C[C@@H]2F)C1CC1 [GDC‐8264]
No. of TEAEs (MAD 50 mg q.d., n = 5): 10
No. of deaths (MAD 50 mg q.d., n = 5): 0 no. of subjects (%)
No. of subjects with at least one Related TEAE (MAD 50 mg q.d., n = 5): 3 (60.0) no. of subjects (%)
No. of subjects with at least one Serious TEAE (MAD 50 mg q.d., n = 5): 0 no. of subjects (%)
No. of subjects with at least one TEAE (MAD 50 mg q.d., n = 5): 3 (60.0) no. of subjects (%)
No. of subjects withdrawn from study due to a TEAE (MAD 50 mg q.d., n = 5): 0 no. of subjects (%)
TEAE Abdominal pain (MAD 50 mg q.d., n = 5): 0 no. of subjects (%)
TEAE Back pain (MAD 50 mg q.d., n = 5): 0 no. of subjects (%)
TEAE Catheter site pain (MAD 50 mg q.d., n = 5): 0 no. of subjects (%)
TEAE Dermatitis contact (MAD 50 mg q.d., n = 5): 0 no. of subjects (%)
TEAE Diarrhea (MAD 50 mg q.d., n = 5): 1 (20.0) no. of subjects (%)
TEAE Dizziness (MAD 50 mg q.d., n = 5): 0 no. of subjects (%)
TEAE Dyspepsia (MAD 50 mg q.d., n = 5): 1 (20.0) no. of subjects (%)
TEAE Gastrointestinal sounds abnormal (MAD 50 mg q.d., n = 5): 0 no. of subjects (%)
TEAE Gingivitis (MAD 50 mg q.d., n = 5): 0 no. of subjects (%)
TEAE Headache (MAD 50 mg q.d., n = 5): 0 no. of subjects (%)
TEAE Medical device site dermatitis (MAD 50 mg q.d., n = 5): 0 no. of subjects (%)
TEAE Myalgia (MAD 50 mg q.d., n = 5): 0 no. of subjects (%)
TEAE Nausea (MAD 50 mg q.d., n = 5): 0 no. of subjects (%)
TEAE Presyncope (MAD 50 mg q.d., n = 5): 0 no. of subjects (%)
TEAE Somnolence (MAD 50 mg q.d., n = 5): 0 no. of subjects (%)
No. of TEAEs (MAD 100 mg q.d., n = 7): 32
No. of deaths (MAD 100 mg q.d., n = 7): 0 no. of subjects (%)
No. of subjects with at least one Related TEAE (MAD 100 mg q.d., n = 7): 5 (71.4) no. of subjects (%)
No. of subjects with at least one Serious TEAE (MAD 100 mg q.d., n = 7): 0 no. of subjects (%)
No. of subjects with at least one TEAE (MAD 100 mg q.d., n = 7): 7 (100) no. of subjects (%)
No. of subjects withdrawn from study due to a TEAE (MAD 100 mg q.d., n = 7): 0 no. of subjects (%)
TEAE Abdominal pain (MAD 100 mg q.d., n = 7): 2 (28.6) no. of subjects (%)
TEAE Back pain (MAD 100 mg q.d., n = 7): 0 no. of subjects (%)
TEAE Catheter site pain (MAD 100 mg q.d., n = 7): 2 (28.6) no. of subjects (%)
TEAE Dermatitis contact (MAD 100 mg q.d., n = 7): 1 (14.3) no. of subjects (%)
TEAE Diarrhea (MAD 100 mg q.d., n = 7): 2 (28.6) no. of subjects (%)
TEAE Dizziness (MAD 100 mg q.d., n = 7): 2 (28.6) no. of subjects (%)
TEAE Dyspepsia (MAD 100 mg q.d., n = 7): 0 no. of subjects (%)
TEAE Gastrointestinal sounds abnormal (MAD 100 mg q.d., n = 7): 1 (14.3) no. of subjects (%)
TEAE Gingivitis (MAD 100 mg q.d., n = 7): 2 (28.6) no. of subjects (%)
TEAE Headache (MAD 100 mg q.d., n = 7): 2 (28.6) no. of subjects (%)
TEAE Medical device site dermatitis (MAD 100 mg q.d., n = 7): 0 no. of subjects (%)
TEAE Myalgia (MAD 100 mg q.d., n = 7): 0 no. of subjects (%)
TEAE Nausea (MAD 100 mg q.d., n = 7): 1 (14.3) no. of subjects (%)
TEAE Presyncope (MAD 100 mg q.d., n = 7): 1 (14.3) no. of subjects (%)
TEAE Somnolence (MAD 100 mg q.d., n = 7): 3 (42.9) no. of subjects (%)
No. of TEAEs (MAD All GDC-8264, n = 12): 42
No. of deaths (MAD All GDC-8264, n = 12): 0 no. of subjects (%)
No. of subjects with at least one Related TEAE (MAD All GDC-8264, n = 12): 8 (66.7) no. of subjects (%)
No. of subjects with at least one Serious TEAE (MAD All GDC-8264, n = 12): 0 no. of subjects (%)
No. of subjects with at least one TEAE (MAD All GDC-8264, n = 12): 10 no. of subjects (%) and 10 (83.3) no. of subjects (%)
No. of subjects withdrawn from study due to a TEAE (MAD All GDC-8264, n = 12): 0 no. of subjects (%)
TEAE Abdominal pain (MAD All GDC-8264, n = 12): 2 (16.7) no. of subjects (%)
TEAE Back pain (MAD All GDC-8264, n = 12): 0 no. of subjects (%)
TEAE Catheter site pain (MAD All GDC-8264, n = 12): 2 (16.7) no. of subjects (%)
TEAE Dermatitis contact (MAD All GDC-8264, n = 12): 1 (8.3) no. of subjects (%)
TEAE Diarrhea (MAD All GDC-8264, n = 12): 3 (25.0) no. of subjects (%)
TEAE Dizziness (MAD All GDC-8264, n = 12): 2 (16.7) no. of subjects (%)
TEAE Dyspepsia (MAD All GDC-8264, n = 12): 1 (8.3) no. of subjects (%)
TEAE Gastrointestinal sounds abnormal (MAD All GDC-8264, n = 12): 1 (8.3) no. of subjects (%)
TEAE Gingivitis (MAD All GDC-8264, n = 12): 2 (16.7) no. of subjects (%)
TEAE Headache (MAD All GDC-8264, n = 12): 2 (16.7) no. of subjects (%)
TEAE Medical device site dermatitis (MAD All GDC-8264, n = 12): 0 no. of subjects (%)
TEAE Myalgia (MAD All GDC-8264, n = 12): 0 no. of subjects (%)
TEAE Nausea (MAD All GDC-8264, n = 12): 1 (8.3) no. of subjects (%)
TEAE Presyncope (MAD All GDC-8264, n = 12): 1 (8.3) no. of subjects (%)
TEAE Somnolence (MAD All GDC-8264, n = 12): 3 (25.0) no. of subjects (%)
No. of TEAEs (SAD (fasted) 5 mg, n = 6): 6
No. of deaths (SAD (fasted) 5 mg, n = 6): 0 no. of subjects (%)
No. of subjects with at least one Related TEAE (SAD (fasted) 5 mg, n = 6): 0 no. of subjects (%)
No. of subjects with at least one Serious TEAE (SAD (fasted) 5 mg, n = 6): 0 no. of subjects (%)
No. of subjects with at least one TEAE (SAD (fasted) 5 mg, n = 6): 5 (83.3) no. of subjects (%)
No. of subjects withdrawn from study due to a TEAE (SAD (fasted) 5 mg, n = 6): 0 no. of subjects (%)
TEAE Abdominal pain (SAD (fasted) 5 mg, n = 6): 1 (16.7) no. of subjects (%)
TEAE Back pain (SAD (fasted) 5 mg, n = 6): 0 no. of subjects (%)
TEAE Catheter site pain (SAD (fasted) 5 mg, n = 6): 1 (16.7) no. of subjects (%)
TEAE Dermatitis contact (SAD (fasted) 5 mg, n = 6): 1 (16.7) no. of subjects (%)
TEAE Diarrhea (SAD (fasted) 5 mg, n = 6): 0 no. of subjects (%)
TEAE Dizziness (SAD (fasted) 5 mg, n = 6): 0 no. of subjects (%)
TEAE Dyspepsia (SAD (fasted) 5 mg, n = 6): 1 (16.7) no. of subjects (%)
TEAE Gastrointestinal sounds abnormal (SAD (fasted) 5 mg, n = 6): 0 no. of subjects (%)
TEAE Gingivitis (SAD (fasted) 5 mg, n = 6): 0 no. of subjects (%)
TEAE Headache (SAD (fasted) 5 mg, n = 6): 1 (16.7) no. of subjects (%)
TEAE Medical device site dermatitis (SAD (fasted) 5 mg, n = 6): 0 no. of subjects (%)
TEAE Myalgia (SAD (fasted) 5 mg, n = 6): 0 no. of subjects (%)
TEAE Nausea (SAD (fasted) 5 mg, n = 6): 0 no. of subjects (%)
TEAE Presyncope (SAD (fasted) 5 mg, n = 6): 0 no. of subjects (%)
TEAE Somnolence (SAD (fasted) 5 mg, n = 6): 0 no. of subjects (%)
No. of TEAEs (SAD (fasted) 25 mg, n = 6): 6
No. of deaths (SAD (fasted) 25 mg, n = 6): 0 no. of subjects (%)
No. of subjects with at least one Related TEAE (SAD (fasted) 25 mg, n = 6): 0 no. of subjects (%)
No. of subjects with at least one Serious TEAE (SAD (fasted) 25 mg, n = 6): 0 no. of subjects (%)
No. of subjects with at least one TEAE (SAD (fasted) 25 mg, n = 6): 4 (66.7) no. of subjects (%)
No. of subjects withdrawn from study due to a TEAE (SAD (fasted) 25 mg, n = 6): 0 no. of subjects (%)
TEAE Abdominal pain (SAD (fasted) 25 mg, n = 6): 1 (16.7) no. of subjects (%)
TEAE Back pain (SAD (fasted) 25 mg, n = 6): 0 no. of subjects (%)
TEAE Catheter site pain (SAD (fasted) 25 mg, n = 6): 0 no. of subjects (%)
TEAE Dermatitis contact (SAD (fasted) 25 mg, n = 6): 0 no. of subjects (%)
TEAE Diarrhea (SAD (fasted) 25 mg, n = 6): 0 no. of subjects (%)
TEAE Dizziness (SAD (fasted) 25 mg, n = 6): 0 no. of subjects (%)
TEAE Dyspepsia (SAD (fasted) 25 mg, n = 6): 0 no. of subjects (%)
TEAE Gastrointestinal sounds abnormal (SAD (fasted) 25 mg, n = 6): 0 no. of subjects (%)
TEAE Gingivitis (SAD (fasted) 25 mg, n = 6): 0 no. of subjects (%)
TEAE Headache (SAD (fasted) 25 mg, n = 6): 2 (33.3) no. of subjects (%)
TEAE Medical device site dermatitis (SAD (fasted) 25 mg, n = 6): 0 no. of subjects (%)
TEAE Myalgia (SAD (fasted) 25 mg, n = 6): 0 no. of subjects (%)
TEAE Nausea (SAD (fasted) 25 mg, n = 6): 0 no. of subjects (%)
TEAE Presyncope (SAD (fasted) 25 mg, n = 6): 1 (16.7) no. of subjects (%)
TEAE Somnolence (SAD (fasted) 25 mg, n = 6): 0 no. of subjects (%)
